Assay results: ChEMBL document CHEMBL1145980, “Molecular modeling calculations of HIV-1 reverse transcriptase nonnucleoside inhibitors: correlation of binding energy with biological activity for novel 2-aryl-substituted benzimidazole analogues” (J Med Chem, 2003)

These compounds were tested against Human immunodeficiency virus type 1 reverse transcriptase (Human immunodeficiency virus 1, UniProt Q72547) (assay: Inhibition of HIV-1 reverse transcriptase.).
Method in brief: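 Antiviral activity measured in cells infected with the HIV-1-based vector pNLNgoMI/R-E. The vector expresses the murine cell-surface marker gene hsa from the nef reading frame, so vector-infected cells can be identified by that marker. Results are reported as EC50.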

Point of comparison: `Fc1cccc(F)c1Cn1c(-c2c(F)cccc2F)nc2ccccc21`, EC50 1700 nM. Against it:
- CCc1cccc2c1nc(-c1c(F)cccc1F)n2Cc1c(F)cccc1F — 2.1-fold lower, 820 nM
- CNc1cccc2c1nc(-c1c(F)cccc1F)n2Cc1c(F)cccc1F — within 1.5-fold, 2400 nM
- NC(=O)c1cccc2c1nc(-c1c(F)cccc1F)n2Cc1c(F)cccc1F — 4.6-fold lower, 370 nM
- COc1cccc(F)c1-c1nc2c(N)cccc2n1Cc1c(F)cccc1F — 1.6-fold higher, 2710 nM
- O=[N+]([O-])c1cccc2c1nc(-c1c(F)cccc1F)n2Cc1c(F)cccc1F — 3.8-fold lower, 450 nM
- CC(=O)Nc1cccc2c1nc(-c1c(F)cccc1F)n2Cc1c(F)cccc1F — within 1.5-fold, 1650 nM
- Cc1cccc2c1nc(-c1c(F)cccc1F)n2Cc1c(F)cccc1F — 3.9-fold lower, 440 nM
- OCc1cccc2c1nc(-c1c(F)cccc1F)n2Cc1c(F)cccc1F — 34-fold lower, 50 nM
- Fc1cccc(F)c1Cn1c(-c2c(F)cccc2F)nc2c(Cl)cccc21 — 4.2-fold lower, 400 nM
- [N-]=[N+]=NCc1cccc2c1nc(-c1c(F)cccc1F)n2Cc1c(F)cccc1F — 38-fold lower, 45 nM
- O=Cc1cccc2c1nc(-c1c(F)cccc1F)n2Cc1c(F)cccc1F — 17-fold lower, 100 nM
- CC(=O)N(C)c1cccc2c1nc(-c1c(F)cccc1F)n2Cc1c(F)cccc1F — 42-fold lower, 40 nM
- NCc1cccc2c1nc(-c1c(F)cccc1F)n2Cc1c(F)cccc1F — within 1.5-fold, 1360 nM
- Fc1cccc(F)c1Cn1c(-c2c(F)cccc2F)nc2c(Br)cccc21 — 4.6-fold lower, 370 nM
- Fc1cccc(F)c1Cn1c(-c2ccccc2)nc2ccccc21 — 3.6-fold higher, 6060 nM
- N#CCc1cccc2c1nc(-c1c(F)cccc1F)n2Cc1c(F)cccc1F — 28-fold lower, 60 nM
- COc1cccc2c1nc(-c1c(F)cccc1F)n2Cc1c(F)cccc1F — 21-fold lower, 80 nM
- Fc1cccc(F)c1Cn1c(-c2c(F)cccc2F)nc2c(CCl)cccc21 — 11-fold lower, 160 nM
- Nc1cccc2c1nc(-c1c(F)cccc1F)n2Cc1c(F)cccc1F — 3.2-fold lower, 530 nM
- Cc1cccc2c1nc(-c1c(F)cccc1F)n2Cc1ccccc1 — 2.3-fold lower, 750 nM
- CC(=O)OCc1cccc2c1nc(-c1c(F)cccc1F)n2Cc1c(F)cccc1F — 28-fold lower, 60 nM
